In ChEMBL document CHEMBL5042537, “Synthesis and Characterization of 5-(2-Fluoro-4-[11C]methoxyphenyl)-2,2-dimethyl-3,4-dihydro-2H-pyrano[2,3-b]pyridine-7-carboxamide as a PET Imaging Ligand for Metabotropic Glutamate Receptor 2” (J Med Chem, 2022):
Active and inactive are the calls of the source. The rule behind the calls is not given here.

Assays:
[1] = Permeability of the compound in Sprague-Dawley rat brain striatum at 1 to 30 mins by CT scan; format: ADME, tissue-based; settings: time 1-30 min
In short: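 Male Sprague–Dawley rats under isoflurane anaesthesia were injected iv via tail vein with the [11C] tracer (63.0–87.3 MBq). Dynamic PET ran for 60 min, reconstructed by MLEM, with a CT scan for attenuation correction. Striatal SUV time-activity curves were derived, and images were summed over 1–30 min.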

[2] = target: T1, Metabotropic glutamate receptor 2 (Homo sapiens, UniProt Q14416); test: Binding affinity to human recombinant mGlur2 assessed as inhibition constant by cAMP Glosensor assay
Target sequence in this assay (Q14416 whole entry): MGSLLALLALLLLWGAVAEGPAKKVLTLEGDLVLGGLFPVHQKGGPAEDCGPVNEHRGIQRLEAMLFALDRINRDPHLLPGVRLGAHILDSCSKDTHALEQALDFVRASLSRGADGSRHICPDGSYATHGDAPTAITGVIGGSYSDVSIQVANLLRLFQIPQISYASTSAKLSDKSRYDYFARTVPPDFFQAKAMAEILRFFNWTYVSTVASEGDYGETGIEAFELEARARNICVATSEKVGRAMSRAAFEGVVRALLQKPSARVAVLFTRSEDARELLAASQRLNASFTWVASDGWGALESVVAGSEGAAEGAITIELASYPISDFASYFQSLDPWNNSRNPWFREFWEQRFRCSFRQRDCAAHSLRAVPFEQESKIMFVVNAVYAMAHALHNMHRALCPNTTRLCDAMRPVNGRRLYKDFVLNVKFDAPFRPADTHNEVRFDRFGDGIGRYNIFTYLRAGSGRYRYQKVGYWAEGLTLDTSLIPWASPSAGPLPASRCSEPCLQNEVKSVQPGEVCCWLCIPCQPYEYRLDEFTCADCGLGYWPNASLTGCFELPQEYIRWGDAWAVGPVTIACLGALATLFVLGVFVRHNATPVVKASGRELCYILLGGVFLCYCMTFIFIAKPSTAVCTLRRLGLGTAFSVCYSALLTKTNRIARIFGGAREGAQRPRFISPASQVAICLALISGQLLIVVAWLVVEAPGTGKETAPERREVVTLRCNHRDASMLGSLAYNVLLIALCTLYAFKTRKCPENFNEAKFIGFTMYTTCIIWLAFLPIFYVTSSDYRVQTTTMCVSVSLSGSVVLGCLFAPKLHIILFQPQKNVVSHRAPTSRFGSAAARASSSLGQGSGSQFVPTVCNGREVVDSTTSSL

[3] = target: T1, Metabotropic glutamate receptor 2; test: Negative allosteric modulation activity at human recombinant mGlur2 at 30 nM by cAMP Glosensor assay; format: functional; settings: filed as negative allosteric modulator
In short: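 Flp-In T-REx-293 cells with tetracycline-inducible mGluR2 (induced with 1 μg/mL tetracycline) were transfected with pGloSensor-21F and plated at 15,000 cells/well in BME with 1% dialyzed FBS. Split-luciferase cAMP read-out was taken with 0.1 μM isoproterenol and increasing L-glutamate. Glutamate curves were fitted to an allosteric operational model; three independent assays in triplicate.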
Target sequence in this assay (Q14416 19-872 limits assumed): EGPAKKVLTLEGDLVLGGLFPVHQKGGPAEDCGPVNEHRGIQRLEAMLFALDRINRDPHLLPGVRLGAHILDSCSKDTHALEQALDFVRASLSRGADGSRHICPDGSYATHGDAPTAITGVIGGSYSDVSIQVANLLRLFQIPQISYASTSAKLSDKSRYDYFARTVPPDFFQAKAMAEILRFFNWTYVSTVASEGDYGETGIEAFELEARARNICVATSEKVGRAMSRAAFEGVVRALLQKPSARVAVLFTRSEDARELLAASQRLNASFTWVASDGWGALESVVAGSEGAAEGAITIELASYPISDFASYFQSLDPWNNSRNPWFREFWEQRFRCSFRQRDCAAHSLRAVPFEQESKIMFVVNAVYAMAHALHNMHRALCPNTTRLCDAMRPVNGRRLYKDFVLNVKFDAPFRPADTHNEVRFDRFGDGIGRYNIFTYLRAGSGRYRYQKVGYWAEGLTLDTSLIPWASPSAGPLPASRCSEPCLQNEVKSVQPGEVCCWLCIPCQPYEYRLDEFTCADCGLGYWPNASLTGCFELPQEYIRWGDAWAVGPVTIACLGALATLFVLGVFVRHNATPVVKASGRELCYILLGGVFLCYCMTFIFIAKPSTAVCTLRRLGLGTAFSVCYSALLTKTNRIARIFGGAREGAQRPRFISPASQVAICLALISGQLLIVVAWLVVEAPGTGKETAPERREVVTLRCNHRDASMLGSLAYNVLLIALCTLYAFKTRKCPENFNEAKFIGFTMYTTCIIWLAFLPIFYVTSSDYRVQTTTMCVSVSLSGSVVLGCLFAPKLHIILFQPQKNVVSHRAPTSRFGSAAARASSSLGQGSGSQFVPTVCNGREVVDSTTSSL

[4] = Lipophilicity, LogD at pH 7.4 of the compound by shake flask method; format: physicochemical; settings: buffer
In short: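 Shake-flask method: 0.1 mg compound in n-octanol/PBS pH 7.4 (1.0 mL each), vortexed 1 min and shaken at 37 °C overnight. Each phase was quantified by HPLC peak area at 254 nm, and LogD = log(octanol/PBS). Run at least three times.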

[5] = Stability of the compound in rat plasma measured at 60 min; format: ADME, cell-free; settings: read-out: Stability
In short: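 Compound (2.5 μL of 1 mM DMSO stock) was incubated in 100 μL rat serum at 37 °C for 60 min, then quenched with ice-cold acetonitrile and centrifuged. Supernatant was analysed by HPLC against an internal standard. Stability = peak area at 60 min / peak area at 0 min × 100%; at least three repeats.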

[6] = Stability of the compound in rat liver microsome measured at 60 min; format: ADME; settings: liver microsomes, read-out: Stability
In short: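 Compound (1.5 μL of 1 mM DMSO stock) in PBS was preincubated at 37 °C, then Sprague–Dawley rat liver microsomes and NADPH (10 mM stock) were added. After 60 min at 37 °C, reactions were quenched with cold acetonitrile and analysed by HPLC against an internal standard. Stability = 60 min/0 min peak area × 100%; at least three repeats.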

[7] = Drug metabolism in Cynomolgus monkey plasma assessed as parent compound remaining pretreated with 4-(4-fluorophenyl)-5-((1-methyl-1H-pyrazol-3-yl)methoxy)picolinamide at 1 mg/kg, iv for 20 mins before administration of tracer injection measured after 30 mins by CT scan; format: ADME, organism-based, Macaca fascicularis; settings: read-out: Stability
In short: (§1)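 Cynomolgus monkey (female, 5.0 kg) given tracer as a 3 min iv infusion, with blocker 1.0 mg/kg iv 20 min before. Plasma samples from 5–120 min were analysed by automated column-switching radioHPLC (capture column, then C18 with acetonitrile:0.1 M ammonium formate 45:55, 0.1% TFA). Eluate was collected in 1 min fractions and gamma-counted to give percent parent.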

[8] = Drug uptake in Sprague-Dawley rat brain striatum mGlr2 rich region by CT scan; format: ADME, tissue-based; settings: in vivo
In short: (§2)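 Male Sprague–Dawley rats (285–421 g) under isoflurane received [11C] tracer (63.0–87.3 MBq) iv via tail vein, followed by 60 min dynamic PET with CT for attenuation correction. Blockers were given iv 1 or 20 min before tracer, at 0.5 mg/kg (10% ethanol/5% Tween-80/saline) or 0.2 mg/kg (10% DMSO/5% Tween-20/PBS). Regional accumulation was taken over 2–30 min and compared with baseline scans.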

[9] = Drug uptake in Sprague-Dawley rat brain thalamus mGlr2 rich region by CT scan; format: ADME, tissue-based; settings: in vivo; in short: as §2
[10] = Drug uptake in Sprague-Dawley rat brain cortex mGlr2 rich region by CT scan; format: ADME, tissue-based; settings: in vivo; in short: as §2
[11] = Drug uptake in Sprague-Dawley rat brain hypothalamus mGlr2 rich region by CT scan; format: ADME, tissue-based; settings: in vivo; in short: as §2
[12] = Drug uptake in Sprague-Dawley rat brain hippocampus mGlr2 rich region by CT scan; format: ADME, tissue-based; settings: in vivo; in short: as §2
[13] = Drug uptake in Sprague-Dawley rat brain cerebellum mGlr2 rich region by CT scan; format: ADME, tissue-based; settings: in vivo; in short: as §2
[14] = Drug uptake in Sprague-Dawley rat brain cortex mGlr2 rich region assessed as decrease in drug accumulation pretreated with 4-(4-fluorophenyl)-5-((1-methyl-1H-pyrazol-3-yl)methoxy)picolinamide at 0.5 mg/kg, iv for 1 min before administration of tracer injection by CT scan; format: ADME, organism-based; settings: in vivo; in short: as §2
[15] = Drug uptake in Sprague-Dawley rat brain thalamus mGlr2 rich region assessed as decrease in drug accumulation pretreated with 4-(4-fluorophenyl)-5-((1-methyl-1H-pyrazol-3-yl)methoxy)picolinamide at 0.5 mg/kg, iv for 1 min before administration of tracer injection by CT scan; format: ADME, organism-based; settings: in vivo; in short: as §2
[16] = Drug uptake in Sprague-Dawley rat brain striatum mGlr2 rich region assessed as decrease in drug accumulation pretreated with 4-(4-fluorophenyl)-5-((1-methyl-1H-pyrazol-3-yl)methoxy)picolinamide at 0.5 mg/kg, iv for 1 min before administration of tracer injection by CT scan; format: ADME, organism-based; settings: in vivo, pooled result: one value given for 4 cell lines, strains, targets or settings; in short: as §2
[17] = Drug uptake in Sprague-Dawley rat brain hypothalamus mGlr2 rich region assessed as decrease in drug accumulation pretreated with 4-(8-bromo-2-oxo-2,3-dihydro-1H-benzo[b][1,4]diazepin-4-yl)picolinonitrile at 0.2 mg/kg, iv for 1 min before administration of tracer injection by CT scan; format: ADME, organism-based; settings: in vivo; in short: as §2
[18] = Drug uptake in Sprague-Dawley rat brain […] rich region assessed as decrease in drug accumulation pretreated with 4-(8-bromo-2-oxo-2,3-dihydro-1H-benzo[b][1,4]diazepin-4-yl)picolinonitrile at 0.2 mg/kg, iv for 1 min before administration of tracer injection by CT scan; format: ADME, organism-based; settings: in vivo; in short: as §2
[19] = Drug uptake in Sprague-Dawley rat brain striatum mGlr2 rich region assessed as decrease in drug accumulation pretreated with 4-(8-bromo-2-oxo-2,3-dihydro-1H-benzo[b][1,4]diazepin-4-yl)picolinonitrile at 0.2 mg/kg, iv for 1 min before administration of tracer injection by CT scan; format: ADME, organism-based; settings: in vivo; in short: as §2
[20] = Drug uptake in Sprague-Dawley rat brain thalamus mGlr2 rich region assessed as decrease in drug accumulation pretreated with 4-(8-bromo-2-oxo-2,3-dihydro-1H-benzo[b][1,4]diazepin-4-yl)picolinonitrile at 0.2 mg/kg, iv for 1 min before administration of tracer injection by CT scan; format: ADME, organism-based; settings: in vivo; in short: as §2
[21] = Drug uptake in Sprague-Dawley rat brain hippocampus mGlr2 rich region assessed as decrease in drug accumulation pretreated with 4-(8-bromo-2-oxo-2,3-dihydro-1H-benzo[b][1,4]diazepin-4-yl)picolinonitrile at 0.2 mg/kg, iv for 1 min before administration of tracer injection by CT scan; format: ADME, organism-based; settings: in vivo; in short: as §2
[22] = Drug uptake in Sprague-Dawley rat brain cerebellum mGlr2 rich region assessed as decrease in drug accumulation pretreated with 4-(8-bromo-2-oxo-2,3-dihydro-1H-benzo[b][1,4]diazepin-4-yl)picolinonitrile at 0.2 mg/kg, iv for 1 min before administration of tracer injection by CT scan; format: ADME, organism-based; settings: in vivo; in short: as §2
[23] = Drug uptake in Sprague-Dawley rat brain cerebellum mGlr2 rich region assessed as decrease in drug accumulation pretreated with 4-(8-bromo-2-oxo-2,3-dihydro-1H-benzo[b][1,4]diazepin-4-yl)picolinonitrile at 0.2 mg/kg, iv for 20 min before administration of tracer injection by CT scan; format: ADME, organism-based; settings: in vivo; in short: as §2
[24] = Drug uptake in Sprague-Dawley rat brain striatum mGlr2 rich region assessed as decrease in drug accumulation pretreated with 4-(8-bromo-2-oxo-2,3-dihydro-1H-benzo[b][1,4]diazepin-4-yl)picolinonitrile at 0.2 mg/kg, iv for 20 min before administration of tracer injection by CT scan; format: ADME, organism-based; settings: in vivo; in short: as §2
[25] = Drug uptake in Sprague-Dawley rat brain thalamus mGlr2 rich region assessed as decrease in drug accumulation pretreated with 4-(8-bromo-2-oxo-2,3-dihydro-1H-benzo[b][1,4]diazepin-4-yl)picolinonitrile at 0.2 mg/kg, iv for 20 min before administration of tracer injection by CT scan; format: ADME, organism-based; settings: in vivo, pooled result: one value given for 4 cell lines, strains, targets or settings; in short: as §2
[26] = Drug metabolism in Cynomolgus monkey plasma assessed as retention time of metabolite by measuring pretreated with 4-(4-fluorophenyl)-5-((1-methyl-1H-pyrazol-3-yl)methoxy)picolinamide at 1 mg/kg, iv for 20 min before administration of tracer injection by CT scan; format: ADME, organism-based, Macaca fascicularis; settings: in vivo; in short: as §1
[27] = Drug metabolism in Cynomolgus monkey plasma assessed as parent compound remaining pretreated with 4-(4-fluorophenyl)-5-((1-methyl-1H-pyrazol-3-yl)methoxy)picolinamide at 1 mg/kg, iv for 20 mins before administration of tracer injection measured after 120 mins by CT scan; format: ADME, organism-based, Macaca fascicularis; settings: read-out: Stability; in short: as §1
[28] = Permeability of the compound across blood brain barrier in Sprague-Dawley rat after 4 mins by CT scan; format: ADME, tissue-based
In short: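 Male Sprague–Dawley rats (285–421 g) under isoflurane (1.0–1.5%) in oxygen. [11C]tracer (63.0–87.3 MBq) given iv via tail-vein catheter. Dynamic PET ran 60 min from injection, followed by CT for anatomy and attenuation correction. Data were reconstructed by MLEM into 24 frames. Regional brain uptake was expressed as SUV time-activity curves.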

Q: For `Cn1ccc(COc2cnc(C(N)=O)cc2-c2ccc(O[11CH3])cc2F)n1`, which SUVmax [1] is on record?
A: 1.2

Q: With `[11CH3]Oc1cc(CN2CCc3c(-c4ccc(F)cc4F)cc(C(N)=O)nc3C2)ccn1` as the compound, how does the SUVmax [1] read?
A: 1.7

Q: Which Ki [2] does the source give for `CC1(C)CCc2c(-c3ccc(F)cc3F)cc(C(N)=O)nc2O1` here?
A: 59 nM

Q: What about the Activity [3] of the same compound?
A: Active

Q: And the logD [4]?
A: 2.81

Q: What about the remaining at 1 h [5] of the same compound?
A: 95.3%

Q: What about the remaining at 1 h [6] of the same compound?
A: 94.5%

Q: Which results are given for `CC1(C)CCc2c(-c3ccc(O[11CH3])cc3F)cc(C(N)=O)nc2O1`?
A: remaining at 20 min [7]: 53%; Drug uptake [8]: Active; Drug uptake [9]: Active; Drug uptake [10]: Active; Drug uptake [11]: Active; Drug uptake [12]: Active; Drug uptake [13]: Active; Drug uptake [14]: 38.5%; Drug uptake [15]: 17.1%; Drug uptake [16]: 22.4%; Drug uptake [17]: 42.6%; Drug uptake [18]: 39.6%; Drug uptake [19]: 41.7%; Drug uptake [20]: 41.7%; Drug uptake [21]: 41.7%; Drug uptake [22]: 39.6%; Drug uptake [23]: 15.2%; Drug uptake [24]: 11.1%; Drug uptake [25]: 12.7%; Retention_time [26]: 2 min; remaining at 20 min [27]: 24.8%; SUV [28]: 7.5

Q: Which logD [4] does the source give for `COc1ccc(-c2cc(C(N)=O)nc3c2CCC(C)(C)O3)c(F)c1` here?
A: 2.94

Q: And the remaining at 1 h [5]?
A: 94.5%

Q: And the remaining at 1 h [6]?
A: 47.8%
